High-throughput results from PubChem BioAssay.
RAM network inh – inhibitors of the yeast RAM network, primary screen, dse1pr::URA3 reporter, 5-FOA selection; AID 868, 2007; 190,000 tested, 1.8% active; S. cerevisiae dse1pr::URA3 reporter, 5-FOA growth OD615, 2 d; analog-sensitive cbk1-as2 kinase mutant strain; inhibition, % at 50 µM;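 active means inhibition above a set limit, 3 SD over mean compound inhibition, cut at about 8.4% in these data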;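 further: inhibition rescues growth on 5-FOA so higher OD means more RAM inhibition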
Yeast growth inh – growth inhibitors of yeast BB579 in restrictive medium, primary screen, yeast lifespan-shortening project, S. cerevisiae; OD615, 48 h; inhibition, % at 10 µM; 140,000 tested, 0.51% active; AID 804, 2007;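 active means inhibition above a set limit, 3 SD over the mean compound inhibition, cut at about 44% in these data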
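Assay system: S. cerevisiae DeaD strain BB579 yeast. Medium: CSMM-D restrictive synthetic medium containing dextrose (glucose). Times: 4 h cell preincubation, 48 h compound exposure, 30 °C humidified. Signal: OD615 turbidity measurement. Benchmarks: positive control amphotericin B 10 µg/mL.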
Insulin prom inh – inhibitors of insulin promoter-driven GFP, primary screen, imaging, TRM-6 cells, eGFP reporter, cell count; reporter expression induced with tamoxifen; inhibition, % at 2 µM; 130,000 tested, 0.9% active; AID 1273, 2008;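 active means inhibition above the mean plus 3 SD, with well images judged a real hit on visual review, cut at about 60% in these data, passing the limit was not always enough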
Yeast life ext – compounds extending yeast replicative lifespan, primary screen, S. cerevisiae, OD615; AID 775, 2007; inhibition of the nicotinamide effect, % at 10 µM; S. cerevisiae growth with nicotinamide; deaD strain in restrictive glucose medium; 130,000 tested, 0.68% active;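 active means inhibition above a set limit, placed 3 SD over the median of all compounds, cut at about 26% in these data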
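Assay system: engineered S. cerevisiae DeaD replicative-lifespan strain, galactose-grown log-phase cells; medium: restrictive CSMM-D dextrose medium; also added: nicotinamide, 1.5 mM, co-present with compound; schedule: 48 h compound exposure at 30 °C, humidified; detection: absorbance at 615 nm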
Ins promoter up – insulin promoter activators in MIN6 cells, imaging, high-content screening, mouse beta cells; MIN6 insulin promoter-GFP reporter; stronger effect = higher value; z-score at 5 µM; 190,000 tested, 0.3% active; AID 1625, 2009;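 active means z-score above 3 at 5 µM with at least 500 cells counted in the well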
A number is an active result; - = inactive; ? = inconclusive; . = no result given. The list is not random: actives were taken first. Their share in the collection is about 3%.

SMILES	RAM network inh	Yeast growth inh	Insulin prom inh	Yeast life ext	Ins promoter up
O=C1c2ccc3c4c(ccc(c24)C(=O)N1NC(=O)C(F)(F)F)CC3	-	54	-	-	-
O=C(COC(=O)c1ccccc1)NCc1ccco1	-	-	-	-	-
CC(C)(C)Nc1nc2ccc([N+](=O)[O-])cc2o1	.	.	.	.	-
NS(=O)(=O)c1cccc2cccnc12	-	-	-	-	5.52
CN(C)c1ncc(C2=C(Cl)C(=O)C(N3CCCC3)=C(Cl)C2=O)s1	-	-	-	.	.
Oc1ccc(Cl)cc1-c1cc(C(F)(F)C(F)F)nc(-c2ccccc2)n1	-	-	-	-	.
CC(=O)N1c2c(ccc3ccccc23)C(C)CC12CCCCC2 (stereo not given)	-	-	-	-	-
COc1ccc(C2CC(c3c(-c4ccccc4)c4cc(Cl)ccc4[nH]c3=O)=NN2C(=O)CCC(=O)O)cc1 (stereo not given)	9.1	.	.	.	.
Cc1cccc(OCc2nc3c4c(ncn3n2)-c2ccccc2CC42CCCC2)c1	9.2	-	-	-	-
CCCn1nnc(NC(=O)c2ccc(Br)cc2)n1	-	-	79	-	-
O=C(O)c1ccc(COc2ccc3c4c(c(=O)oc3c2)CCC4)o1	-	-	-	-	-
CCSC1=N/C(=C\C=C2/Oc3ccccc3N2CC)C(=O)S1	.	.	.	.	-
O=[N+]([O-])c1ccc(N2CCC(=NOCc3ccc(Cl)cc3)CC2)cc1	11	-	.	-	.
CC(C1CC1)N(Cc1ccccc1)C(=O)NC(=O)c1ccccc1 (stereo not given)	-	.	.	.	-
Cc1ccc(-n2nc(C(=O)O)c(O)cc2=O)cc1	-	.	-	.	-
Cc1cc(C)c(S(C)(=O)=O)c(N(C)NC(=O)c2c(F)cccc2F)n1	-	.	-	.	-
CCNC(=S)NNc1nc(N2CCCCC2)nc(N2CCOCC2)n1	-	.	-	.	-
CC(=O)O/N=C/c1c(N2CCOCC2)n(C)c2ccccc12	-	78.7	-	-	.
CCCCCOC(=O)CSc1nc2c(c(=O)[nH]c(=O)n2C)n1CCc1ccccc1	-	-	-	91.7	-
Cc1ccc(/C(N)=N/OC(=O)c2cccc(Cn3cc(C(F)(F)F)ccc3=O)c2)cc1	.	.	.	.	-
Cn1c(=O)c2c(nc(SCc3ccccc3)n2Cc2ccc(Cl)cc2)n(C)c1=O	8.9	-	-	.	-
Cc1cc(-c2n[nH]c(=S)n2/N=C/c2cc([N+](=O)[O-])ccc2Cl)n[nH]1	-	96	-	-	-
CC1Cc2ccccc2N1C(=O)C12CCC(C)(C(=O)C1)C2(C)C (stereo not given)	-	-	94.6	-	-
Cc1ccc(C(=O)/C=C/c2cn(CN3CCN(C)CC3)c3ccccc23)cc1	-	73	-	-	-
Cc1ccc(SCc2nn(C)c(Cl)c2C=O)cc1	-	.	-	.	-
SMILES	RAM network inh	Yeast growth inh	Insulin prom inh	Yeast life ext	Ins promoter up
CCOC(=O)c1nn(-c2ccccc2C)c2nc(Nc3ccccc3)cc(=O)n12	8.4	-	-	-	?
N#C/C(=C/c1ccc(CNC(=O)C(=O)Nc2cc(Cl)cc(Cl)c2)o1)C(=O)NCc1cccnc1	8.6	-	.	-	-
Fc1ccccc1CSc1nc2ccccc2[nH]1	-	-	74.3	-	-
CCOC(=O)c1c(N2C(=O)Nc3ccccc3N2O)sc2c1CCCCC2	-	-	-	-	-
COc1cccc(C(=O)Nc2ccccc2OC(F)(F)F)c1	-	.	.	.	-
COc1ccc(OC)c2[nH]c(=O)c(CCNC(=O)c3ccc(S(=O)(=O)N(C)C)cc3)cc12	-	-	91	-	-
CC12CC3(C)CC(C)(C1)CC(C(=O)NCC(=O)O)(C2)C3	-	.	.	.	-
CCOc1ccc(C(=O)NC2=NCCS2)cc1	-	.	83	.	-
COC(=O)[C@@]1(Cc2ccc(F)cc2)[C@H]2c3cc(C(=O)N(C)C)n(CCc4ccc(OC)c(Br)c4)c3C[C@H]2CN1C(=O)c1ccccc1	8.7	-	-	-	-
CN(C)c1cccc(C(=O)OCC(=O)Nc2ccccc2Cl)c1	-	.	75.0	.	-
O=C1CCCC/C1=N\Nc1ccc(OCc2ccccc2)cc1	-	92	.	-	-
CCCC(=O)C1C(=O)CC(CC(C)SCC)CC1=O (stereo not given)	-	-	-	96.8	.
Cc1ccccc1NC(=O)C1Cc2ccccc2CN1C(=O)OCc1ccccc1 (stereo not given)	-	-	-	-	-
O=C(O)CCC(=O)Nc1sc2c(c1C(=O)Nc1cccc3ccccc13)CCCCC2	-	-	?	30	-
